Consider 7 molecules from ChEMBL document CHEMBL3351404, “Structure-Activity Studies Reveal the Oxazinone Ring Is a Determinant of Cytochrome P450 2B6 Activity Toward Efavirenz” (ACS Med Chem Lett, 2014).

One may read the Km as the substrate concentration at which the rate is half of its maximum. As a reminder, the Vmax is the top rate of the reaction or transport when substrate is in excess. One may read the inhibition as the relative decrease from the control value, in per cent.

The subject of data set [1] is Liver microsome. The experiment in a line: Drug metabolism in pooled human liver microsomes assessed as compound formation at 10 uM incubated for 60 mins in presence of NADPH by uHPLC-MS/MS method. It is filed as ADME. The settings on record: 1 h. In a few lines:
(§1)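 Metabolite identification in human liver microsome incubations with 10 μM substrate. Products were assigned by m/z (monooxygenated, dihydroxylated, N-dealkylated), uHPLC retention time and MS/MS fragment ions. Parallel incubations in isotopic water located the inserted oxygen from +2 shifts in fragment masses.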
Background: Liver microsomes are a subcellular fraction often used to study metabolism.

The nature of data set [2]: Retention time of the compound by uHPLC-MS/MS method. Format: physicochemical. In a few lines:
as §1

Data set [3] addresses T1, Cytochrome P450 1A2 (Homo sapiens, UniProt P05177).
T1 sequence (P05177 whole entry): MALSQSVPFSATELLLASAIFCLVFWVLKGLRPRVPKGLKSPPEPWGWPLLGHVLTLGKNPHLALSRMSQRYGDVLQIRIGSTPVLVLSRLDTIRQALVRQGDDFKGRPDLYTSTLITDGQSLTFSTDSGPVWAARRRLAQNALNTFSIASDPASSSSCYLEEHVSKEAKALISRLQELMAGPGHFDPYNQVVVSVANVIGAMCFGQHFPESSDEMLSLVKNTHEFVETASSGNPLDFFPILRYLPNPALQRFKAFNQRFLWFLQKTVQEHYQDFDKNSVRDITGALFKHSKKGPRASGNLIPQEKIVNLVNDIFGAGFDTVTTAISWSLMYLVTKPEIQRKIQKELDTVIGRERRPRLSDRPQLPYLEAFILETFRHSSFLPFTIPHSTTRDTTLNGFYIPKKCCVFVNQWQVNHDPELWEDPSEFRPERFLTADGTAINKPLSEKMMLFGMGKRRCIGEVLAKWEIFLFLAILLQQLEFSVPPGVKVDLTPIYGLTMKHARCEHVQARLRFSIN
The experiment in a line: Drug metabolism assessed as CYP1A2 (unknown origin)-mediated compound formation at 10 uM incubated for 60 mins in presence of NADPH by uHPLC-MS/MS method. Format: ADME. The conditions noted are these: 1 h. A digest of the protocol: (§2)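 Individual cDNA-expressed human P450s (CYP2B6 in insect microsomes) were incubated separately with each analogue at 10 μM. The enzyme panel covers the major drug-metabolizing P450s. Products were monitored as the metabolites first found in human liver microsome incubations, identified by m/z and retention time.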

Data set [4] concerns the target T2, Cytochrome P450 2B6 (Homo sapiens, UniProt P20813).
T2 sequence (P20813 whole entry): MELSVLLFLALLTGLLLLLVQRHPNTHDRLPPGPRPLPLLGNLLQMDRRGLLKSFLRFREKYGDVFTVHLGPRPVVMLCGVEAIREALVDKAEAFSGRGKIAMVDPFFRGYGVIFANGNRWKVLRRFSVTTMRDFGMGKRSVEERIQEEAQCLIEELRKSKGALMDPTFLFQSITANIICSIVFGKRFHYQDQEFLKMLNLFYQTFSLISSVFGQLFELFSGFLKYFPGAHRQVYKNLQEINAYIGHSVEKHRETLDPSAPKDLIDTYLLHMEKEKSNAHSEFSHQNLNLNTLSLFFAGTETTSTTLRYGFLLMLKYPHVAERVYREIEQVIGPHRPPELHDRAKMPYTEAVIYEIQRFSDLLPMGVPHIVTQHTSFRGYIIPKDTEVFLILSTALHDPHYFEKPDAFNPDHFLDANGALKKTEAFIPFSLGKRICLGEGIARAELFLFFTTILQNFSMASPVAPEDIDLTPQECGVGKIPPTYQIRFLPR
The experiment in a line: Drug metabolism assessed as CYP2B6 (unknown origin)-mediated compound formation at 10 uM incubated for 60 mins in presence of NADPH by uHPLC-MS/MS method. It is filed as ADME. The settings on record: 1 h. A digest of the protocol: as §2

The target of data set [5] is T3, Cytochrome P450 3A5 (Homo sapiens, UniProt P20815). In words: Drug metabolism assessed as CYP3A5 (unknown origin)-mediated compound formation at 10 uM incubated for 60 mins in presence of NADPH by uHPLC-MS/MS method. The settings on record: 1 h. It is filed as ADME. A digest of the protocol: as §2
Target sequence in this assay (P20815 whole entry): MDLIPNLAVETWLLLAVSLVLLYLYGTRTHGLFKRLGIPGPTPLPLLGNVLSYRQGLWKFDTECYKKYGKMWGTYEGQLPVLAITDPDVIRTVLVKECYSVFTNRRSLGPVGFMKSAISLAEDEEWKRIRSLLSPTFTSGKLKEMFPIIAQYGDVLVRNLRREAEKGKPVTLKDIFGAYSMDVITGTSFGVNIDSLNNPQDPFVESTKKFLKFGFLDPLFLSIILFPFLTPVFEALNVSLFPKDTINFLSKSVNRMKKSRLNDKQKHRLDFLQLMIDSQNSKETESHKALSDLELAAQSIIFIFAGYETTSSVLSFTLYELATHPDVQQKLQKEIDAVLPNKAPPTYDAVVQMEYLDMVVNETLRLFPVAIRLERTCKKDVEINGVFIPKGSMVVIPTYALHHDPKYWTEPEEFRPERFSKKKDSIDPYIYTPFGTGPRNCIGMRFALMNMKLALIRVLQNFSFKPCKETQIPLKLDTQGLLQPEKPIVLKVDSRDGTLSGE
In data set [6] the test system is Liver microsome. The experiment in a line: Drug metabolism in pooled human liver microsomes assessed as compound formation at 10 uM incubated for 60 mins in presence of NADPH and using isotopic water by uHPLC-MS/MS method. It is filed as ADME. The conditions noted are these: 1 h. A digest of the protocol: as §1
The test system of data set [7] is Liver microsome. In words: Drug metabolism in pooled human liver microsomes assessed as mono-oxygenated metabolite formation at 10 uM incubated for 60 mins in presence of NADPH by uHPLC-MS/MS method. It is filed as ADME. The settings on record: 1 h. In a few lines: as §1
The target of data set [8] is T1, Cytochrome P450 1A2. The experiment in a line: Drug metabolism assessed as CYP1A2 (unknown origin)-mediated metabolite formation at 10 uM incubated for 60 mins in presence of NADPH by uHPLC-MS/MS method. It is filed as ADME. The conditions noted are these: 1 h. In a few lines: as §2
The target of data set [9] is T2, Cytochrome P450 2B6. In words: Drug metabolism assessed as CYP2B6 (unknown origin)-mediated metabolite formation at 10 uM incubated for 60 mins in presence of NADPH by uHPLC-MS/MS method. Format: ADME. The settings on record: 1 h. A digest of the protocol: as §2
Data set [10] concerns the target T4, CYP2B6 (Homo sapiens, UniProt P20813).
T4 sequence (P20813 whole entry): T2 sequence (P20813 whole entry)
The experiment in a line: Activity of CYP2B6 (unknown origin) pre-incubated for 5 mins in presence of NADPH by uHPLC-MS/MS based substrate depletion kinetics assay. Format: ADME. The conditions noted are these: CYP2B6 enzyme (unknown origin). In a few lines: (§3)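 cDNA-expressed CYP2B6 in insect microsomes. Parent loss was followed over time by substrate depletion, chosen because several metabolites form. Km and maximum depletion rate constant (kdep max, min–1) were derived from depletion kinetics, and Vmax was expressed as pmol/min/pmol P450.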

Data set [11] addresses T2, Cytochrome P450 2B6. The experiment in a line: Activity of CYP2B6 (unknown origin) assessed as maximum depletion rate constant pre-incubated for 5 mins in presence of NADPH by uHPLC-MS/MS based substrate depletion kinetics assay. It is filed as ADME. A digest of the protocol:
as §3

The target in data set [12] is T2, Cytochrome P450 2B6. In words: Activity of CYP2B6 (unknown origin) assessed per pmol protein pre-incubated for 5 mins in presence of NADPH by uHPLC-MS/MS based substrate depletion kinetics assay. Format: ADME. A digest of the protocol:
as §3

Data set [13] has as its target T4, CYP2B6. The experiment in a line: Inhibition of CYP2B6 (unknown origin) assessed as reduction in hydroxybupropion formation by measuring remaining enzyme activity at 10 uM incubated for 10 mins by uHPLC-MS/MS method. Format: ADME. The conditions noted are these: probe bupropion (hydroxybupropion formation), read-out: Activity. A digest of the protocol:
(§4)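 CYP2B6 insect microsomes were coincubated with the probe substrate bupropion plus test compound at 10 μM. Hydroxybupropion formation was measured and compared with a vehicle control.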

Data set [14] addresses T3, Cytochrome P450 3A5. In words: Drug metabolism assessed as CYP3A5 (unknown origin)-mediated metabolite formation at 10 uM incubated for 60 mins in presence of NADPH by uHPLC-MS/MS method. The conditions noted are these: 1 h.
Target sequence in this assay (P20815 whole entry, looked up): as the sequence (P20815 whole entry) above
Data set [15] concerns Liver microsome. The experiment in a line: Drug metabolism in pooled human liver microsomes assessed as metabolite formation at 10 uM incubated for 60 mins in presence of NADPH by uHPLC-MS/MS method. It is filed as ADME. The settings on record: 1 h. In a few lines:
as §1

For data set [16], the target named is T2, Cytochrome P450 2B6. In words: (§5) Inhibition of CYP2B6 (unknown origin) assessed as reduction in hydroxybupropion formation at 10 uM incubated for 10 mins by uHPLC-MS/MS method. It is filed as ADME. The settings on record: 10 min, 10 µM. A digest of the protocol: as §4
Data set [17] has as its target T4, CYP2B6. Described as §5. Format: ADME. The settings on record: CYP2B6 enzyme (unknown origin), probe bupropion (hydroxybupropion formation). In a few lines:
as §4

In the case of `CC(O)CC#CC1(C(F)(F)F)OC(=O)Nc2ccc(Cl)cc21` (stereo unspecified), in [1], the Drug metabolism entry is “metabolite_detected”. Also, the Retention_time in data set [2] is listed as 5.11 min.

`CCC(O)C#CC1(C(F)(F)F)OC(=O)Nc2ccc(Cl)cc21` (stereo unspecified): the Drug metabolism result in data set [1] is “metabolite_detected”. The molecule also gave a Retention_time in [2] of 5.6 min.

For the molecule `CCCC#CC1(C(F)(F)F)OC(=O)Nc2c(O)cc(Cl)cc21` (stereo unspecified), the Drug metabolism result in data set [1], in data set [3], in data set [4] and in data set [5] was “metabolite_detected” in each case. In data set [2], this molecule had a Retention_time of 6.98 min.

`OC1(C#C[C@]2(C(F)(F)F)OCNc3ccc(Cl)cc32)CC1`: the Drug metabolism entry in [1] and in data set [6] was “metabolite_detected” each time. For the same molecule, the Retention_time in [2] amounted to 5 min.

Take `CCCC#CC1(C(F)(F)F)OC(=O)Nc2ccc(Cl)cc21` (racemic): the Drug metabolism entry in data set [7], in [8], in data set [9] and in data set [14] was “metabolite_detected” in each case. Moreover, in [10], the Michaelis constant (Km) is 1.1 µM. Also, in data set [11], the K was found to be 0.0088 min⁻¹. In addition, the Vmax in [12] worked out at 0.97 pmol/min. The activity at 10 min, 10 µM in [13] was 27%.

For `COc1ccc(C(=O)Nc2ccc(Cl)cc2C(O)(C#CC2CC2)C(F)(F)F)cc1` (racemic), the Drug metabolism result in data set [15] was “metabolite_detected”. Further, the “inhibition (INH)” value in data set [16] is listed as “Not Active”.

Consider `O=C1Nc2ccc(Cl)cc2[C@@](C#CC2CC2)(C(F)(F)F)O1` [EFAVIRENZ], for which the Michaelis constant (Km) in [10] turned out to be 0.45 µM. Besides, the K in data set [11] came out at 0.023 min⁻¹. In addition, the Vmax in data set [12] came to 1 pmol/min. Besides, in [17], the inhibition at 10 min, 10 µM worked out at 93%.
